Among the data in ChEMBL document CHEMBL4715825, “Synthesis and biological evaluations of marine oxohexadecenoic acids: PPARα/γ dual agonism and anti-diabetic target gene effects” (Eur J Med Chem, 2018) are Activity values, retold here.

Molecules are shown by their SMILES. Calls of active or inactive are those of the source. No cut-off for these calls is given here.

Assay [1] has as its target T1, Peroxisome proliferator-activated receptor alpha (Homo sapiens) (UniProt Q07869).
T1 sequence (whole entry): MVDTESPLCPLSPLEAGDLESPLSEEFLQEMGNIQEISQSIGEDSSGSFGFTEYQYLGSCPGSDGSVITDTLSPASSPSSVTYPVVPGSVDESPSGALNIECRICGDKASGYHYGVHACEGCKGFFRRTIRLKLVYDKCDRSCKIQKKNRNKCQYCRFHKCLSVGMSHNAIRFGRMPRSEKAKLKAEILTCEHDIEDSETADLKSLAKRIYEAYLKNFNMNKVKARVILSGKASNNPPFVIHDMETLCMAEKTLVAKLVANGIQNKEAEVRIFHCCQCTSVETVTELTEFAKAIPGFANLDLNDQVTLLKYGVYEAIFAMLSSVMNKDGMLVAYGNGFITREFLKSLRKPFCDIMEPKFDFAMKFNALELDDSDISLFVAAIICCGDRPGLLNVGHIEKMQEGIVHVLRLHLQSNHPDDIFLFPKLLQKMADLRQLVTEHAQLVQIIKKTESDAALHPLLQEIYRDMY
As to the kind of experiment: Agonist activity at human PPARalpha in human HuH-7 cells assessed as increase in PLIN1 gene expression at 50 uM incubated for 24 hrs by SYBR-green based qPCR analysis. The class given is cell-based. The conditions noted are these: filed as agonist. In a few lines:
(§1)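 Cells were seeded at 2×10^5 per well and treated 24 h later with compound in DMSO (final 0.1%). The next day, cells were washed and scraped into RLT buffer. RNA was isolated, and target gene mRNA was quantified by SYBR-green qPCR with specific primers.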
Background: Quantitative PCR measures a nucleic acid by following its amplification.

Assay [2] addresses T1, Peroxisome proliferator-activated receptor alpha (Homo sapiens). As to the kind of experiment: Agonist activity at human PPARalpha in human HuH-7 cells assessed as increase in ACSL3 gene expression at 50 uM incubated for 24 hrs by SYBR-green based qPCR analysis. The class given is cell-based. As to conditions: filed as agonist. In a few lines: as §1

Consider `CCCCC/C=C/C(=O)CCCCCCCC(=O)O`, for which the result in assay [1] was Active.

With `CCCCCCCC(=O)/C=C/CCCCCC(=O)O`, the outcome in assay [2] was Active.
